Results pooled from the literature.
Each line is one published result; the experiments were not run side by side.
FLT3: Receptor-type tyrosine-protein kinase FLT3 (FLT3, Homo sapiens, UniProt P36888)
FLT3 N841I: Receptor-type tyrosine-protein kinase FLT3 (FLT3, Homo sapiens, UniProt P36888, N841I)
FLT3 D835H: Receptor-type tyrosine-protein kinase FLT3 (FLT3, Homo sapiens, UniProt P36888, D835H)
FLT3 R834Q: Receptor-type tyrosine-protein kinase FLT3 (FLT3, Homo sapiens, UniProt P36888, R834Q)
FLT3 D835Y: Receptor-type tyrosine-protein kinase FLT3 (FLT3, Homo sapiens, UniProt P36888, D835Y)

O=C(O)c1cc(-c2ccc(C3CCNCC3)cc2)c2ccc(-c3ccc(C(F)(F)F)cc3)cc2c1 — remaining binding (Receptor-type tyrosine-protein kinase FLT3 (FLT3, Homo sapiens, UniProt P36888, F691L/ITD); cell-free assay, competition with immobilised ligand; 1 µM): 100%
CCCOc1ccc(OC)c(F)c1C(=O)c1ccc(C(=O)N[C@@H]2CNC[C@H]2NC(=O)c2ccc3[nH]ncc3c2)cc1 — remaining activity (FLT3; enzyme activity, inhibitor; 10 µM): 32%
CCN(CC)CCNC(=O)c1c(C)[nH]c(/C=C2\C(=O)Nc3ccc(F)cc32)c1C — remaining activity (FLT3; enzyme activity, inhibitor; 0.1 µM): 1%
CN(c1nccc(-c2cnn3ncccc23)n1)C1CC1 — remaining binding (Receptor-type tyrosine-protein kinase FLT3, autoinhibited (FLT3, Homo sapiens, UniProt P36888); binding; 1 µM): 100%
CC(C)c1ccc(NC(=O)c2cccs2)c(-c2nc3ccccc3[nH]c2=O)c1 — activity vs control (FLT3; enzyme activity, inhibitor; 1 µM): 51%
C[S+]([O-])c1ccc(-c2nc(-c3ccncc3)c(-c3ccc(F)cc3)[nH]2)cc1 (stereo not shown) — remaining signal (FLT3; cell-free assay; 0.5 µM): 91.5%
Cc1ccc(C(=O)Nc2ccc(CN3CCN(C)CC3)c(C(F)(F)F)c2)cc1C#Cc1cnc2cccnn12 — remaining activity (Receptor-type tyrosine-protein kinase FLT3 (FLT3, Homo sapiens, UniProt P36888, K663Q); enzyme activity, inhibitor; 23.5 nM): 6.3%
COc1cc(-c2cn(C3CCc4ccccc4N(CC(F)(F)F)C3=O)nn2)ccc1-n1ccc(C)n1 (stereo not shown) — remaining binding (FLT3 N841I; cell-free assay, competition with immobilised ligand; 1 µM): 100%
CCN(CC)CCNC(=O)c1c(C)[nH]c(/C=C2\C(=O)Nc3ccc(F)cc32)c1C — remaining signal (FLT3; cell-free assay; 0.5 µM): 2.71%
O=C(NS(=O)(=O)c1ccc(NCC2CCOCC2)c([N+](=O)[O-])c1)c1ccc(N2CCN(Cc3ccc(C(F)(F)F)cc3-c3ccc(Cl)cc3)CC2)cc1Oc1cnc2[nH]ccc2c1 — remaining binding (Receptor-type tyrosine-protein kinase FLT3 (FLT3, Homo sapiens, UniProt P36888, D835V/ITD); cell-free assay, competition with immobilised ligand; 1 µM): 88%
Fc1cccc(-n2cnc3c(NCc4nc5c(F)c(F)ccc5[nH]4)nc(N4CCOCC4)nc32)c1 — binding vs control (FLT3 D835H; binding, competition with immobilised ligand; 10 µM): 42%
COc1ccc2c(c1)O[C@@H](c1ccc(OC)c(OC)c1)C[C@H]2NC(=O)C1(c2ccc3c(c2)OC(F)(F)O3)CC1 — remaining binding (FLT3 N841I; cell-free assay, competition with immobilised ligand; 1 µM): 100%
Nc1ncnc2occ(-c3ccc(NC(=O)Nc4cc(C(F)(F)F)ccc4F)cc3)c12 — remaining signal (FLT3 R834Q; cell-free assay, inhibitor; 20 µM): 0%
COc1ccc2cc(OCC3(C(=O)O)CN(C(=O)c4ccc(F)cc4)C3)ccc2c1 — remaining binding (FLT3; cell-free assay, competition with immobilised ligand; 1 µM): 97%
CC(C)(C)c1nc(-c2cccc(NS(=O)(=O)c3c(F)cccc3F)c2F)c(-c2ccnc(N)n2)s1 — remaining activity (FLT3; enzyme activity, inhibitor, radiometric; 1 µM): 117%
CN(C)c1nccc(-c2cnn3ncccc23)n1 — remaining binding (FLT3 R834Q; binding; 1 µM): 100%
CN(C)C1CCN(CC#Cc2nn(C3CCCC3)c3nc(NCc4ccccc4)ncc23)C1 (stereo not shown) — inhibition (FLT3; enzyme activity, inhibitor, FRET; 10 µM): 59%
O=C(Nc1cnn(-c2csc(C(=O)NC3COC3)c2)c1)Nc1ccccc1Cl — remaining activity (FLT3; enzyme activity, inhibitor; 5 µM): 89.7%
Cc1cc(NC(=O)c2cccc3cc(-c4cccc5[nH]nc(N)c45)ccc23)ccc1F — activity vs control (FLT3 D835Y; enzyme activity, inhibitor; 0.1 µM): 98%
Cc1nc(N2CC[C@@H](O)C2)ncc1-c1cc(C(F)(F)F)cc2[nH]ncc12 — remaining binding (FLT3 D835H; binding, competition with immobilised ligand; 1 µM): 100%
N#CCCc1ccc2c(c1)-c1[nH]c3ccc([N+](=O)[O-])cc3c1CC(=O)N2 — remaining signal (FLT3; cell-free assay; 0.5 µM): 15.1%
Cc1ccc(C(=O)NCc2ccsc2)cc1C#Cc1cn(C(C)C)c2ncnc(N)c12 — activity vs control (FLT3 D835Y; enzyme activity, inhibitor; 1 µM): 118%
